Measurements collected from several papers.
Compare with care: the assays were run in different laboratories.
Target: Dual specificity tyrosine-phosphorylation-regulated kinase 2 (DYRK2, Homo sapiens, UniProt Q92630)
Read-out: enzyme activity
Action: inhibitor
Residues used in one study (Q92630 1-601): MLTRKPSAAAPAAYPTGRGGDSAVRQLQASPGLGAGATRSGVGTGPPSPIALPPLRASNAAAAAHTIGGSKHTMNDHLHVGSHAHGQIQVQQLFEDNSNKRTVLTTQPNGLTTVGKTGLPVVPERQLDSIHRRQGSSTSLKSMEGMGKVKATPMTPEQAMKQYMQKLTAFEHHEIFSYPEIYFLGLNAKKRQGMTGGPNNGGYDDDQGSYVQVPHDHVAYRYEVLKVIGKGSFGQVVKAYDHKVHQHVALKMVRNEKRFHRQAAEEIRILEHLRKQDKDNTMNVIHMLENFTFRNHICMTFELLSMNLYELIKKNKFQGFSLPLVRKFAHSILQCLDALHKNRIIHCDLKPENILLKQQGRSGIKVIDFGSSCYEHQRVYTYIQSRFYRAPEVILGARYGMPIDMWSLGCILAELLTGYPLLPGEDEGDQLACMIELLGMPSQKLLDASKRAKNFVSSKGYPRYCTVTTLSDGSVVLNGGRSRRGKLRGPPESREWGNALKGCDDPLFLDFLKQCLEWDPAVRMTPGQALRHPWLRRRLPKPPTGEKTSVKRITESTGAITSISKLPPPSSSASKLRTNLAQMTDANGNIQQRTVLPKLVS

Compound | method | concentration | remaining activity
Cc1cnc(NC2CCOCC2)nc1-n1cnc(C(=O)NC(CN)c2cc(F)cc(Cl)c2)c1 (stereo not shown) | radiometric | 1 µM | 30%
CCN(CC)c1ccc(C2=NNC(=O)CC2C)cc1[N+](=O)[O-] (stereo not shown) |  | 10 µM | 100%
N#Cc1cccc(Nc2nc3cc(C(=O)O)ccc3c3cnccc23)c1 | radiometric | 1 µM | 11%
CC(C)(C)c1nc2c(s1)c1nc(N)ncc1c1ccc(NS(=O)(=O)c3c(F)cccc3F)c(F)c12 | radiometric | 1 µM | 94%
O=C(O)c1ccc2c(c1)nc(Nc1ccccc1)c1ccncc12 | radiometric | 1 µM | 45%
COc1cc(Nc2cnc(C#N)c(O[C@H](C)CN(C)C)n2)ncc1-c1cnn(C)c1 | radiometric | 10 µM | 100%
O=C(Nc1cnn(-c2csc(C(=O)NC3COC3)c2)c1)Nc1ccccc1Cl |  | 5 µM | 88.2%
O=C(O)c1ccc2c(c1)nc(NCCc1ccccc1)c1ccncc12 | radiometric | 1 µM | 9%
Nc1nc(NC2CCCCC2)sc1C(=O)c1ccccc1 |  | 10 µM | 39%
Oc1cccc(-c2nc(N3CCOCC3)c3oc4ncccc4c3n2)c1 |  | 10 µM | 83%
COc1cc(Cl)c(C(=O)N[C@@H](CN[C@H]2CC[C@@H](N)CC2)Cc2ccc(C#N)cc2)cc1-c1ccc(CN[C@H](C)c2ccc(C)cc2)o1 |  | 1 µM | 98%
O=C(O)c1ccc2c(c1)nc(Nc1ccc(Cl)cc1)c1ccncc12 | radiometric | 1 µM | 11%
Cc1ccc(C(=O)Nc2ccc(CN3CCN(C)CC3)c(C(F)(F)F)c2)cc1C#Cc1cnc2cccnn12 |  | 23.5 nM | 80%
